Among the data in ChEMBL document CHEMBL3272177, “Hypolipidemic alkoxybenzoic acids” (1976) are Activity values, retold here.

Holding throughout (design): scale not given: the % may be the effect or the level left
For assay [1], the species on record is Rattus norvegicus. Kind of assay: Reduction in sterol level in CFE rat […] at 0.025% of diet treated through diet for 6 days relative to control. The assay is classed as functional, Serum. The essentials: (§1)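 Compound dissolved in methanol-chloroform (1:3 v/v), mixed into ground rat chow at 0.1, 0.05 or 0.025% (w/w), and solvent evaporated; controls received solvent-treated chow. Rats fed ad libitum with water for 6 days, then killed fed and bled. Serum sterols and triglycerides measured by autoanalyzer. Values given as percent of control, mean ± SE; significance by Student's t test.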

Assay [2] is filed under the species Rattus norvegicus. Kind of assay: Reduction in triglyceride level in CFE rat […] in serum at 0.05% of diet treated through diet for 6 days relative to control. The assay is classed as functional. An outline of the steps:
as §1

Assay [3] is filed under the species Rattus norvegicus. Briefly: Reduction in sterol level in CFE rat […] in serum at 0.05% of diet treated through diet for 6 days relative to control. The assay is classed as functional. The essentials: as §1
Assay [4] is filed under the species Rattus norvegicus. Kind of assay: Reduction in sterol level in CFE rat […] in serum at 0.1% of diet treated through diet for 6 days relative to control. The assay is classed as functional. The essentials:
as §1

Assay [5] is filed under the species Rattus norvegicus. Kind of assay: Reduction in triglyceride level in CFE rat […] at 0.025% of diet treated through diet for 6 days relative to control. The assay is classed as functional, Serum. An outline of the steps: as §1
The species named for assay [6] is Rattus norvegicus. Kind of assay: Reduction in triglyceride level in CFE rat […] in serum at 0.1% of diet treated through diet for 6 days relative to control. The assay is classed as functional. An outline of the steps: as §1

As to `CCCCNC(=O)CCCCCCCCCCOc1ccc(C(=O)O)cc1`, the Activity in the assay filed under Rattus norvegicus [1] is given as 99%; in the assay filed under Rattus norvegicus [2], 87%; in the assay listed under Rattus norvegicus [3] it was 96%; in the assay filed under Rattus norvegicus [4], 88%; in the assay filed under Rattus norvegicus [5], 93%; in the assay listed under Rattus norvegicus [6] it was 85%.
Take `CCCCCCCCCCCC(O)CCOc1ccc(C(=O)O)cc1` (stereo not drawn): the Activity was found to be 105% in the assay filed under Rattus norvegicus [1]; 60% in the assay filed under Rattus norvegicus [2]; 112% in the assay listed under Rattus norvegicus [3]; 116% in the assay listed under Rattus norvegicus [4]; 69% in the assay filed under Rattus norvegicus [5]; 53% in the assay listed under Rattus norvegicus [6].
In the case of `CCSCCCCCCCCCCCOc1ccc(C(=O)O)cc1`, the Activity in the assay filed under Rattus norvegicus [1] amounted to 74%; in the assay listed under Rattus norvegicus [2] it was 56%; in the assay listed under Rattus norvegicus [3], 70%; in the assay filed under Rattus norvegicus [4] it was 76%; in the assay listed under Rattus norvegicus [5], 60%; in the assay filed under Rattus norvegicus [6], 48%.
Regarding `CCCSCCCCCCCCCCCOc1ccc(C(=O)O)cc1`, the Activity was determined as 96% in the assay filed under Rattus norvegicus [1]; 43% in the assay listed under Rattus norvegicus [2]; 94% in the assay listed under Rattus norvegicus [3]; 86% in the assay listed under Rattus norvegicus [4]; 61% in the assay listed under Rattus norvegicus [5]; 42% in the assay filed under Rattus norvegicus [6].
For the compound `CCCCCCCCCCCCCCCC(C)(C)Oc1ccc(C(=O)O)cc1`, the Activity in the assay filed under Rattus norvegicus [1] is 101%; in the assay listed under Rattus norvegicus [2], 111%; in the assay filed under Rattus norvegicus [3] it was 112%; in the assay filed under Rattus norvegicus [4], 96%; in the assay filed under Rattus norvegicus [5], 103%; in the assay listed under Rattus norvegicus [6], 100%.
Consider `O=C(O)c1ccc(OCCCCCCCCCCCCCCCSCc2ccccc2)cc1`, for which the Activity is 109% in the assay listed under Rattus norvegicus [1]; 50% in the assay listed under Rattus norvegicus [2]; 101% in the assay listed under Rattus norvegicus [3]; 82% in the assay listed under Rattus norvegicus [4]; 70% in the assay listed under Rattus norvegicus [5]; 37% in the assay filed under Rattus norvegicus [6].
As to `CCCCCCCCCCCCCC(C)(C)Oc1ccc(C(=O)O)cc1`, the Activity in the assay listed under Rattus norvegicus [1] turned out to be 92%; in the assay filed under Rattus norvegicus [2], 105%; in the assay filed under Rattus norvegicus [3], 120%; in the assay listed under Rattus norvegicus [4] it was 100%; in the assay listed under Rattus norvegicus [5], 127%; in the assay filed under Rattus norvegicus [6] it was 83%.
For the compound `CCCCCCCCCCCCCCCCOc1ccc(C(=O)O)cc1[N+](=O)[O-]`, the Activity in the assay listed under Rattus norvegicus [1] came out at 95%; in the assay filed under Rattus norvegicus [2] it was 120%; in the assay listed under Rattus norvegicus [3], 101%; in the assay listed under Rattus norvegicus [4], 103%; in the assay listed under Rattus norvegicus [5], 93%; in the assay listed under Rattus norvegicus [6], 122%.
With `CCCCOCCCCCCCCCCCOc1ccc(C(=O)O)cc1`, the Activity in the assay filed under Rattus norvegicus [1] is recorded as 75%; in the assay filed under Rattus norvegicus [2], 67%; in the assay filed under Rattus norvegicus [3] it was 81%; in the assay listed under Rattus norvegicus [4] it was 97%; in the assay listed under Rattus norvegicus [5] it was 74%; in the assay filed under Rattus norvegicus [6] it was 55%.
With `C=CCCCCCCCCCOc1ccc(C(=O)OC)cc1`, the Activity in the assay filed under Rattus norvegicus [1] came to 97%; in the assay filed under Rattus norvegicus [2], 52%; in the assay listed under Rattus norvegicus [3] it was 94%; in the assay listed under Rattus norvegicus [4] it was 90%; in the assay filed under Rattus norvegicus [5], 65%; in the assay listed under Rattus norvegicus [6], 58%.
Consider `CCCCCCCCCCCC(CCOc1ccc(C(=O)OC)cc1)SC(C)=O` (stereo not drawn), for which the Activity in the assay listed under Rattus norvegicus [1] is 94%; in the assay listed under Rattus norvegicus [2] it was 70%; in the assay filed under Rattus norvegicus [3], 89%; in the assay filed under Rattus norvegicus [4], 81%; in the assay filed under Rattus norvegicus [5], 83%; in the assay listed under Rattus norvegicus [6], 59%.
As to `CCCCCCCCCCCC(Cl)CCOc1ccc(C(=O)O)cc1` (stereo not drawn), the Activity in the assay listed under Rattus norvegicus [1] was 72%; in the assay filed under Rattus norvegicus [2] it was 53%; in the assay listed under Rattus norvegicus [3], 69%; in the assay listed under Rattus norvegicus [4], 60%; in the assay filed under Rattus norvegicus [5] it was 59%; in the assay listed under Rattus norvegicus [6] it was 47%.
For `CCCCCCCCCCCCC(CCC)Oc1ccc(C(=O)O)cc1` (stereo not drawn), the Activity in the assay filed under Rattus norvegicus [1] was 78%; in the assay filed under Rattus norvegicus [2], 62%; in the assay filed under Rattus norvegicus [3], 76%; in the assay listed under Rattus norvegicus [4], 74%; in the assay listed under Rattus norvegicus [5], 70%; in the assay filed under Rattus norvegicus [6], 53%.
